The record followed here is ChEMBL document CHEMBL4373727, “Thienopyrimidinone Derivatives That Inhibit Bacterial tRNA (Guanine37-N1)-Methyltransferase (TrmD) by Restructuring the Active Site with a Tyrosine-Flipping Mechanism” (J Med Chem, 2019).

The test system of one series is Enterococcus faecalis. Description: Antibacterial activity against Enterococcus faecalis ATCC 51299 at 100 uM incubated for 24 hrs. Format: functional, organism-based. The method, boiled down: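 Single-concentration screen in brain heart infusion broth. Log-phase cells at ~5×10^5 cells/mL were grown with 100 μM compound for 24 h at 37 °C. Growth was read as OD600 and expressed as a percentage of untreated wells. DMSO and blank controls were included.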

Series [1] has as its system Mycolicibacterium smegmatis. Description: Antibacterial activity against Mycolicibacterium smegmatis MC2 155 at 100 uM incubated for 24 hrs. It is filed as functional, organism-based. In a few lines: (§1)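 Single-concentration growth screen: 100 μM test compound with log-phase bacteria at about 5×10^5 cells/mL. Incubation 24 h at 37 °C. Growth read by OD600 and given as percent of untreated control. MRSA was grown in cation-adjusted Mueller–Hinton broth. M. smegmatis was grown in complete Middlebrook 7H9. Ampicillin and kanamycin served as positive controls.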

Another series concerns Erythrocyte. The experiment in a line: Hemolytic activity in human RBC at 100 uM measured after 1 hr. It is filed as ADME, cell-based. In a few lines:
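Fresh human RBCs were PBS-washed and resuspended to OD600 24, then mixed 1:1 by volume with compound serially diluted in PBS. Incubated 1 h at 37 °C without shaking and centrifuged at 1000g for 15 min. Triton X-100 served as positive control. Run in triplicate.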

The subject of a further series is Staphylococcus aureus. The experiment in a line: Antibacterial activity against methicillin-resistant Staphylococcus aureus ATCC 43300 at 100 uM incubated for 24 hrs. It is filed as functional, organism-based. In a few lines: as §1
Another series relates to Streptococcus pneumoniae. The experiment in a line: Antibacterial activity against Streptococcus pneumoniae ATCC 49619 at 100 uM incubated for 24 hrs. It is filed as functional, organism-based. The method, boiled down: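 Single 100 μM screen in MH medium with 3% defibrinated sheep blood at 37 °C under 5% CO2, ~5×10^5 cells/mL, 24 h.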
For series [2], the system named is Mycobacterium tuberculosis. The experiment in a line: Antibacterial activity against Mycobacterium tuberculosis ATCC 27294 at 100 uM incubated for 7 days. It is filed as functional, organism-based.
The target of series [3] is T1, tRNA (guanine-N(1)-)-methyltransferase (Pseudomonas aeruginosa (strain ATCC 15692 / DSM 22644 / CIP 104116 / JCM14847 / LMG 12228 / 1C / PRS 101 / PAO1), UniProt Q9HXQ1).
T1 sequence (Q9HXQ1 whole entry): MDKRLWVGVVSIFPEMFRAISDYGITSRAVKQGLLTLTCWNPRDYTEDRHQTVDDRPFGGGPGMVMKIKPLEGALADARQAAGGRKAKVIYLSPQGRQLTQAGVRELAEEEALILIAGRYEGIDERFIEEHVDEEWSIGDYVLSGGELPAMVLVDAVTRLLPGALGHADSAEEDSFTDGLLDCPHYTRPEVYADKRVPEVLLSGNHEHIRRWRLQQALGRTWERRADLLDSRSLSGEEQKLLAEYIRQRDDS
Description: Inhibition of Pseudomonas aeruginosa tRNA (guanine(37)-N1)-methyltransferase (Leu5 to Asp25 residues) expressed in Escherichia coli BL21 (DE3) Rosetta T1R cells assessed as reduction in S-adenosyl-L-homocysteine production preincubated for 15 mins followed by 1.5 uM of tRNALeu(CAG) substrate and SAM addition and measured after 45 mins by MTase-Glo assay. In a few lines:
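MTase-Glo luminescence assay. 8 nM TrmD preincubated 15 min at ambient temperature with serially diluted inhibitor (0–500 μM) in 50 mM Tris-HCl pH 8.0, 80 mM NaCl, 1 mM MgCl2, 0.5 mM DTT, 0.01% Triton X-100. Reaction with 2 μM SAM and tRNALeu(CAG), 45 min at 37 °C. Detection 30 min in the dark, SAH read against a standard curve. IC50 by nonlinear regression. Two independent experiments in duplicate.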

The target of series [4] is T2, tRNA (guanine-N(1)-)-methyltransferase (Pseudomonas aeruginosa (strain ATCC 15692 / DSM 22644 / CIP 104116 / JCM14847 / LMG 12228 / 1C / PRS 101 / PAO1)) (UniProt Q9HXQ1).
T2 sequence (whole entry): T1 sequence (Q9HXQ1 whole entry)
Description: Binding affinity to Pseudomonas aeruginosa tRNA (guanine(37)-N1)-methyltransferase (Leu5 to Asp25 residues) expressed in Escherichia coli BL21 (DE3) Rosetta T1R cells assessed as thermal stabilization of protein by measuring change in melting temperature at 0.1 mM by SYPRO orange based thermal shift assay. In a few lines: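 Thermal shift: 4 μM TrmD with 5× SYPRO Orange and ligand in 50 mM Tris-HCl pH 8, 150 mM NaCl, 1 mM MgCl2, 1 mM DTT, 0.05% Tween-20. Buffer-only control. Heated from 25 to 95 °C in a real-time PCR instrument, and Tm taken as the unfolding midpoint. Ligand levels: SAH 2 mM, inhibitors 0.1 mM.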

The source made the active and inactive calls. Unless noted, the calls are words filed in the database; no cut-off is given here.

By IC50 is commonly meant the concentration that gives 50% inhibition. In the case of `O=C(NCc1ccc(CNCCOCCO)cc1)c1csc2nc[nH]c(=O)c12`, the result (with Enterococcus faecalis; in series [1]; in the series with Staphylococcus aureus; in the series with Streptococcus pneumoniae; in series [2]) was inactive. In the series with Erythrocyte, the Activity entry was “Non-Toxic”. For the same compound, in series [3], the concentration for half-maximal inhibition (IC50) was 110 nM.
In the case of `O=C(NCc1ccc(CNC23CC4CC(CC(C4)C2)C3)cc1)c1csc2nc[nH]c(=O)c12`, the result (in the series on Enterococcus faecalis; in series [1]; in the series on Staphylococcus aureus; with Streptococcus pneumoniae; in series [2]) was inactive. Besides, the Activity entry in the series with Erythrocyte is “Non-Toxic”. Moreover, in series [3], the 50% inhibitory concentration (IC50) amounted to 720 nM.
Take `O=C(NCc1ccc(CN2CCOCC2)cc1)c1csc2nc[nH]c(=O)c12`: the result (with Enterococcus faecalis; in series [1]; with Staphylococcus aureus; in the series on Streptococcus pneumoniae; in series [2]) was inactive. Also, the Activity entry in the series on Erythrocyte was “Non-Toxic”. Also, the IC50 in series [3] turned out to be 3000 nM.
Turning to `O=C(NCc1ccc(CNC2CCCCC2)cc1)c1csc2nc[nH]c(=O)c12`, the outcome (in the series on Enterococcus faecalis; in series [1]; in the series on Staphylococcus aureus; with Streptococcus pneumoniae; in series [2]) was inactive. The Activity entry in the series with Erythrocyte is given as “Non-Toxic”. In series [3], the concentration for half-maximal inhibition (IC50) is 790 nM.
Usually ΔTm stands for the change in melting temperature against a reference sample. Regarding `CCCCCCCCNCc1ccc(CNC(=O)c2csc3ncnc(OCc4ccc(N=[N+]=[N-])cc4)c23)cc1`, the half-inhibitory concentration (IC50) in series [3] was 1800 nM. Also, the ΔTm in series [4] lay within 1 to 2 °C.
In the case of `CCCCCCCCN(CC)Cc1ccc(CNC(=O)c2csc3nc[nH]c(=O)c23)cc1`, the outcome (in the series with Enterococcus faecalis; in series [1]; in the series with Staphylococcus aureus; with Streptococcus pneumoniae; in series [2]) was inactive. Moreover, the IC50 in series [3] was determined as 370 nM.
In the case of `CCCCCCCCN(Cc1ccccc1)Cc1ccc(CNC(=O)c2csc3nc[nH]c(=O)c23)cc1`, the result (in the series on Enterococcus faecalis; in series [1]; with Staphylococcus aureus; in the series with Streptococcus pneumoniae; in series [2]) was inactive. Also, the Activity entry in the series on Erythrocyte was “Non-Toxic”. Further, the half-maximal inhibitory concentration (IC50) in series [3] is 12000 nM.
As for `O=C(NCc1ccc(CNCc2ccccc2)cc1)c1csc2nc[nH]c(=O)c12`, the result (in the series with Enterococcus faecalis; in series [1]; in the series on Staphylococcus aureus; in the series with Streptococcus pneumoniae; in series [2]) was inactive. Besides, in the series on Erythrocyte, the Activity result is “Non-Toxic”. In series [3], the IC50 was 130 nM.
Consider `CCCCCNCc1ccc(CNC(=O)c2csc3nc[nH]c(=O)c23)cc1`, for which the result (in the series on Enterococcus faecalis; in series [1]; with Staphylococcus aureus; with Streptococcus pneumoniae; in series [2]) was inactive. In the series with Erythrocyte, the Activity entry is listed as “Non-Toxic”. In addition, the IC50 in series [3] stood at 85 nM.
For `CCCCCCN(Cc1ccccc1)Cc1ccc(CNC(=O)c2csc3nc[nH]c(=O)c23)cc1`, the result (in the series on Enterococcus faecalis; in series [1]; with Staphylococcus aureus; in the series on Streptococcus pneumoniae; in series [2]) was inactive. For the same compound, in series [3], the half-maximal inhibitory concentration (IC50) turned out to be 2200 nM.
With `CCN(Cc1ccccc1)Cc1ccc(CNC(=O)c2csc3nc[nH]c(=O)c23)cc1`, the outcome (with Enterococcus faecalis; in series [1]; in the series with Staphylococcus aureus; in the series on Streptococcus pneumoniae; in series [2]) was inactive. The Activity result in the series on Erythrocyte is reported as “Non-Toxic”. Besides, in series [3], the IC50 is 2200 nM.
With `CCN(CC)Cc1ccc(CNC(=O)c2csc3nc[nH]c(=O)c23)cc1`, the outcome (in the series on Enterococcus faecalis; in series [1]; in the series on Staphylococcus aureus; in the series on Streptococcus pneumoniae; in series [2]) was inactive. In the series on Erythrocyte, the Activity entry is “Non-Toxic”. Besides, in series [3], the IC50 worked out at 730 nM.
For the compound `CCOCCOCCNCc1ccc(CNC(=O)c2csc3nc[nH]c(=O)c23)cc1`, the outcome (in the series with Enterococcus faecalis; in series [1]; in the series on Staphylococcus aureus; in the series with Streptococcus pneumoniae; in series [2]) was inactive. Besides, in series [3], the IC50 came out at 210 nM.
For the compound `CCN(Cc1ccc(CNC(=O)c2csc3nc[nH]c(=O)c23)cc1)C1CCCCC1`, the result (in the series on Enterococcus faecalis; in series [1]; in the series with Staphylococcus aureus; in the series with Streptococcus pneumoniae; in series [2]) was inactive. Besides, the Activity result with Erythrocyte is “Non-Toxic”. Besides, the IC50 in series [3] turned out to be 490 nM.
In the case of `CCCCNCc1ccc(CNC(=O)c2csc3nc[nH]c(=O)c23)cc1`, the result (with Enterococcus faecalis; in series [1]; in the series on Staphylococcus aureus; with Streptococcus pneumoniae; in series [2]) was inactive. For the same compound, the Activity result in the series on Erythrocyte is given as “Non-Toxic”. Moreover, the half-inhibitory concentration (IC50) in series [3] was found to be 150 nM.
`O=C(NCc1ccc(CN2CCCCC2)cc1)c1csc2nc[nH]c(=O)c12`: the outcome (in the series with Enterococcus faecalis; in series [1]; with Staphylococcus aureus; with Streptococcus pneumoniae; in series [2]) was inactive. In addition, the Activity entry with Erythrocyte is “Non-Toxic”. In addition, the IC50 in series [3] turned out to be 1100 nM.
